Experimental findings from ChEMBL document CHEMBL3588837, “Development and validation of a novel assay to identify radiosensitizers that target nucleophosmin 1” (Bioorg Med Chem, 2015) are described below.

In assay [1] the test system is Nucleophosmin (Homo sapiens), P06748 [T199N]. Briefly: Inhibition of phosphorylated NPM1 recruitment to chromatic in 6 Gy irradiated human A549 cells assessed as band intensity ratio of protein solubility measured as extraction of pT199NPM1 pretreated 30 mins and measured after 90 mins of irradiation at 25 uM by Western blot analysis in presence of high NP-40 lysis buffer relative to DMSO control. It is filed as cell-based. The method in brief: (§1)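 A549 cells at 70–80% confluency were exposed to compound for 30 min, given 6 Gy from a Cs137 source at 2 Gy/min, and held 90 min at 37°C. Equal protein was run on 10% SDS-PAGE and immunoblotted for pT199 NPM1 and total NPM1. Band intensity ratio = (compound+6 Gy)/(DMSO+6 Gy).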
Sequence of Nucleophosmin (Homo sapiens), P06748 [T199N] (P06748 whole entry T199N): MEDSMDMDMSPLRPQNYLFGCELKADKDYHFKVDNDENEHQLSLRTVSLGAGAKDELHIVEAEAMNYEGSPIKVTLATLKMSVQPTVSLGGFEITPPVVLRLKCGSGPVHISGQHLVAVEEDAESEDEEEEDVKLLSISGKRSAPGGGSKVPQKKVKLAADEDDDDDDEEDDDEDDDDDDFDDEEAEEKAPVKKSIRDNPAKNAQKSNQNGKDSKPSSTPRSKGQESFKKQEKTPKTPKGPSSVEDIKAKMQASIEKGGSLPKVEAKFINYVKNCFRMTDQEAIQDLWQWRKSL
On the technique in general: Immunoblotting shows a protein as a band on a membrane.

Assay [2] has the same test system. Briefly: Inhibition of phosphorylated NPM1 recruitment to chromatic in 6 Gy irradiated human A549 cells assessed as band intensity ratio of protein solubility measured as extraction of pT199NPM1 pretreated 30 mins and measured after 90 mins of irradiation at 2.5 uM by Western blot analysis in presence of high NP-40 lysis buffer relative to DMSO control. It counts as cell-based.

The target of assay [3] is T1, Nucleophosmin (Homo sapiens, UniProt P06748, T199N). Briefly: Inhibition of phosphorylated NPM1 recruitment to chromatic in 6 Gy irradiated human A549 cells assessed as extraction of pT199NPM1 pretreated 30 mins and measured after 90 mins of irradiation by Western blot analysis in presence of high NP-40 lysis buffer. It is filed as cell-based.
T1 sequence (P06748 whole entry T199N): as above
Assay [4] has as its system Nucleophosmin (Homo sapiens), P06748 [T199N]. The experiment in a line: Inhibition of phosphorylated NPM1 recruitment to chromatic in 6 Gy irradiated human A549 cells assessed as increase in protein solubility as extraction of pT199NPM1 pretreated 30 mins and measured after 90 mins of irradiation by Western blot analysis relative to YTR107 in presence of high NP-40 lysis buffer. It counts as cell-based.

Assay [5] concerns NCI-H460. Briefly: Radiodensitization of 6 Gy irradiated human H460 cells assessed as colony formation pretreated 30 mins followed by irradiated for 90 mins and washed off measured after 10 to 14 days incubation at 5 uM by trypan blue assay. It is filed as functional, cell-based. In a few lines: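 H460 cells, grown in RPMI-1640, were plated in T25 flasks and exposed to 5 μM drug at 37°C for 30 min. They were then irradiated at various radiation doses and incubated 90 min. Drug was washed off with PBS and fresh medium added. Flasks were kept 10–14 days, and colonies were stained with trypan blue and counted.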

Assay [6] has as its target Nucleophosmin (Homo sapiens) (UniProt P06748). The experiment in a line: Inhibition of phosphorylated NPM1 recruitment to chromatic in 6 Gy irradiated human A549 cells assessed as increase in solubility of protein pretreated 30 mins and measured after 90 mins of irradiation at 2.5 to 5 uM by Western blot analysis relative to DMSO control in presence of high NP-40 lysis buffer. It counts as cell-based.

Assay [7] has as its system Nucleophosmin (Homo sapiens), P06748 [T199N]. The experiment in a line: Inhibition of phosphorylated NPM1 recruitment to chromatic in 6 Gy irradiated human A549 cells assessed as extraction of pT199NPM1 pretreated 30 mins and measured after 90 mins of irradiation at 2.5 uM by Western blot analysis relative to DMSO control in presence of high NP-40 lysis buffer. It is filed as cell-based. In a few lines: as §1

In assay [8] the target is Nucleophosmin (Homo sapiens) (UniProt P06748). Briefly: Inhibition of phosphorylated NPM1 recruitment to chromatic in 6 Gy irradiated human A549 cells assessed as increase in solubility of protein pretreated 30 mins and measured after 90 mins of irradiation at 5 uM by Western blot analysis relative to DMSO control in presence of high NP-40 lysis buffer. It counts as cell-based.
Sequence of Nucleophosmin (Homo sapiens) (P06748 whole entry): as the sequence (P06748 whole entry T199N) above, with N199T counted along it

For assay [9], the system named is Nucleophosmin (Homo sapiens), P06748 [T199N]. The experiment in a line: Inhibition of phosphorylated NPM1 recruitment to chromatic in 6 Gy irradiated human A549 cells assessed as increase in protein solubility as extraction of pT199NPM1 pretreated 30 mins and measured after 90 mins of irradiation at 10 uM by Western blot analysis. It is filed as cell-based. The method in brief:
(§2)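 Drug or DMSO at various concentrations was present on A549 cells for 30 min before, during, and 90 min after 0 or 6 Gy. Nuclear proteins were extracted in 420 mM NaCl high salt buffer and blotted for pT199 NPM1. Buffer-soluble pNPM1 in irradiated cells was quantified relative to non-irradiated cells (±SD, N=3). EC50 was taken from the band intensity plot.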

Assay [10] concerns the target T1, Nucleophosmin. Briefly: Inhibition of phosphorylated NPM1 recruitment to chromatic in 6 Gy irradiated human A549 cells assessed as increase in protein solubility as extraction of pT199NPM1 pretreated 30 mins and measured after 90 mins of irradiation by Western blot analysis. It counts as cell-based. The method in brief: as §2
Assay [11] has as its system Nucleophosmin (Homo sapiens), P06748 [T199N]. The experiment in a line: Inhibition of phosphorylated NPM1 recruitment to chromatic in 6 Gy irradiated human A549 cells assessed as extraction of pT199NPM1 pretreated 30 mins and measured after 90 mins of irradiation at 25 uM by Western blot analysis in presence of high salt lysis buffer. It counts as cell-based. The method in brief: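 A549 cells were dosed with 25 μM drug for 30 min, irradiated, and incubated 90 min. Nuclei were isolated on ice, then extracted in high salt buffer (10 mM HEPES pH 7.2, 420 mM NaCl, 1.5 mM MgCl2, 0.5 mM DTT, 25% glycerol). Extracts were immunoblotted for pT199 NPM1 and total NPM1.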

For assay [12] the test system is unchanged. The experiment in a line: Inhibition of phosphorylated NPM1 recruitment to chromatic in 6 Gy irradiated human A549 cells assessed as extraction of pT199NPM1 pretreated 30 mins and measured after 90 mins of irradiation at 25 uM by Western blot analysis in presence of high NP-40 lysis buffer. It is filed as cell-based.
Assay [13] has the same test system. The experiment in a line: Inhibition of phosphorylated NPM1 recruitment to chromatic in 6 Gy irradiated human A549 cells assessed as extraction of pT199NPM1 pretreated 30 mins and measured after 90 mins of irradiation at 25 uM by Western blot analysis in presence of high RIPA lysis buffer. It counts as cell-based.
Assay [14] has the same test system. The experiment in a line: Inhibition of phosphorylated NPM1 recruitment to chromatic in 6 Gy irradiated human IMR90 cells assessed as extraction of pT199NPM1 pretreated 30 mins and measured after 90 mins of irradiation at 25 uM by Western blot analysis relative to DMSO control in presence of high NP-40 lysis buffer. It is filed as cell-based. The settings on record: IMR-90. In a few lines: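 IMR-90 normal lung fibroblasts, grown in DMEM, received 25 μM drug for 30 min, were irradiated, and were incubated 90 min. Total lysate was prepared with NP-40 lysis buffer and analysed by Western blot for pT199 NPM1.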

SMILES strings stand for the structures. Active and inactive are the calls of the source. The calls are words filed in the database; no cut-off is given here.

For orientation: EC50 means the concentration needed to bring the measured effect to its halfway point.

Regarding `COc1cc(Cn2c(C)c(C=C3C(=O)NC(=O)NC3=O)c3ccccc32)cc(OC)c1OC`, the Ratio in assay [1] was found to be 1.16.

As to `Cc1c(C=C2C(=O)NC(=O)NC2=O)c2ccccc2n1Cc1ccccc1`, the Ratio in assay [1] came out at 1.53.

As for `Cc1c(C=C2C(=O)NC(=S)NC2=O)c2ccccc2n1Cc1ccc(Br)cc1`, in [2], the Ratio turned out to be 1.78. In addition, the concentration giving a half-maximal response (EC50) in assay [3] came out at 2.5 µM. Further, the fold change (FC) in assay [4] stood at 4. In addition, the result in assay [5] was Active.

Take `Cc1c(C=C2C(=O)NC(=O)NC2=O)c2ccccc2n1Cc1ccccc1Br`: in assay [1], the Ratio was 1.05.

`Cc1c(C=C2C(=O)NC(=O)NC2=O)c2ccccc2n1Cc1ccccc1C(F)(F)F`: in [1], the Ratio was 1.16.

Consider `COc1cc(Cn2c(C)c(C=C3C(=O)NC(=S)NC3=O)c3ccccc32)cc(OC)c1`, for which, in assay [1], the Ratio is 1.97.

On to `COC(=O)c1ccc(Cn2c(C)c(C=C3C(=O)NC(=S)NC3=O)c3ccccc32)cc1`, for which the Ratio in assay [1] came to 1.74.

Regarding `Cc1c(C=C2C(=O)NC(=S)NC2=O)c2ccccc2n1Cc1ccc(C#N)cc1`, the Ratio in assay [1] was 1.86.

For the molecule `Cc1c(C=C2C(=O)NC(=S)NC2=O)c2ccccc2n1Cc1ccccc1`, the Ratio in assay [1] came to 1.96.

For the molecule `COc1ccc(Cn2c(C)c(C=C3C(=O)NC(=S)NC3=O)c3ccccc32)c(OC)c1`, the Ratio in assay [1] came out at 1.22.

As to `Cc1c(C=C2C(=O)NC(=S)NC2=O)c2ccccc2n1Cc1ccccc1Br`, the Ratio in assay [1] was determined as 1.68.

For `COc1cc(Cn2c(C)c(C=C3C(=O)NC(=O)NC3=O)c3ccccc32)cc(OC)c1`, the Ratio in [1] is 1.63. In addition, the outcome in assay [6] was inactive.

As for `Cc1c(C=C2C(=O)NC(=S)NC2=O)c2ccccc2n1Cc1ccccc1C(F)(F)F`, the Ratio in assay [1] amounted to 1.54.

With `Cc1c(C=C2C(=O)NC(=O)NC2=O)c2ccccc2n1Cc1ccc(C#N)cc1`, in [1], the Ratio was determined as 1.58. Further, the outcome in assay [7] was inactive. For the same molecule, in assay [8], the result was Active.

As for `COC(=O)c1ccc(Cn2c(C)c(C=C3C(=O)NC(=O)NC3=O)c3ccccc32)cc1`, the Ratio in assay [1] stood at 1.48.

With `N#Cc1ccc(Cn2cc(C=C3C(=O)NC(=O)NC3=O)c3ccccc32)cc1`, the outcome in [9], in [11], in assay [12] and in [13] was Active. Besides, in assay [10], the EC50 came out at 9.7 µM. For the same molecule, in assay [1], the Ratio stood at 1.51. Besides, the result in assay [14] was inactive.

Turning to `Cc1c(C=C2C(=O)NC(=O)NC2=O)c2ccccc2n1Cc1ccc(Br)cc1`, the Ratio in assay [1] was found to be 1.23.

`COc1cc(Cn2c(C)c(C=C3C(=O)NC(=S)NC3=O)c3ccccc32)cc(OC)c1OC`: the Ratio in assay [1] turned out to be 1.97.
